Cytotoxicity data for 97 compounds are collected here from ChEMBL document CHEMBL4513216, “Probing the Open Global Health Chemical Diversity Library for Multistage-Active Starting Points for Next-Generation Antimalarials” (ACS Infect Dis, 2020).

The series can be described thus: Toxicity liver stage against HepG2, at 10uM. The series is classed as cell-based. The arrangement: test concentration 10 uM, cell line HepG2-A16-CD81EGFP. The conditions noted are these: human, HepG2-A16-CD81EGFP cells; read-out: INHIBITION
The essentials: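 Uninfected HepG2-A16-CD81EGFP cells, 3 × 10^3 per well, 1536-well, plated on prespotted compound at 10 μM final, parasite-free screening media added to match infected plates; puromycin 10 μM positive, DMSO 0.5% negative; run in parallel with 48 h PbLuc assay at 37 °C, 5% CO2; viability by CellTiter-Glo luminescence, normalized to controls.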
Consider `Cc1cccc(CN2C[C@@H](F)[C@@H](OCc3nc4ccccc4[nH]3)C2)n1`, for which the cytotoxicity at 10 µM was 8.01%.
For `Clc1ccc(CN2CCOC[C@H](Oc3cccnc3)C2)cc1`, the cytotoxicity at 10 µM came out at 6.12%.
`O=C1N(Cc2ccccn2)C[C@H]2CN(C3CCOCC3)CCN12`: the cytotoxicity at 10 µM amounted to 7.94%.
The same measure for `COCCN1C[C@H]2CN(C(=O)c3ccc4c(c3)OCO4)CCN2C1=O`: 13.7%.
The value for `CC(C)OCCCNC(=O)C1CC(=O)N(c2n[nH]c3cccc(F)c23)C1` (configuration not stated) was -4.73%; that for `COC(=O)N1CCC(CNS(=O)(=O)c2cnn(C)c2)CC1` was -9.03%; that for `COCCNC(=O)c1ccc2ccc(N3CCN(CC4CC4)CC3)n2c1` was 6.59%.
The value for `CN(C)CC(=O)N1CCC2(CC1)CN(Cc1cccnc1)C(=O)CO2` was -8.99%; that for `CC(C)NC(=O)c1ccc2c(c1)nc1n2CCN(Cc2ccco2)C1` was 8.16%.
In the case of `CC(C)[C@H](NC(=O)NC1CCS(=O)(=O)C1)C(=O)NCc1cccnc1` (some centres not stated), the cytotoxicity at 10 µM amounted to 5.47%.
The value for `O=C(Cn1ccc2c(Cl)cccc21)N[C@@H](C(=O)O)c1ccccc1` was 2.19%.
As for `CN1C(=O)C[C@@H]2[C@@H]1CCN2C(=O)c1ccc[nH]1`, the cytotoxicity at 10 µM is -14.8%.
The same measure for `CCc1ccc(NC(=O)Nc2c(O)oc3ccccc3c2=O)cc1`: 5.95%; for `CCn1nnc(NCc2cc(Cl)cc(Cl)c2OC)n1`: 13.6%.
As to `CCCc1nc(NCCCO)c2c(n1)c(C)nn2CC`, the cytotoxicity at 10 µM is 2.55%.
With `CN(C)C(=O)c1cn[nH]c1C1CCCN1Cc1cncn1C` (configuration not stated), the cytotoxicity at 10 µM is -1.89%.
The same measure for `CC(C)c1cc(C(=O)N[C@@H]2CC[C@@H](Oc3ccccc3)[C@@H]2O)on1`: 2.27%; for `Cc1c(S(=O)(=O)N2CCCCC2c2nnc(-c3cccs3)o2)cnn1C` (configuration not stated): 3.22%; for `CN(C)S(=O)(=O)N1CCC(c2c(C(N)=O)sc3ccccc23)C1` (configuration not stated): 4.83%.
The same measure for `CNc1nccnc1C1CN(C(=O)c2c[nH]cn2)CCO1` (configuration not stated): 3.4%.
The value for `COc1ccc(SC(C)C(=O)N2CCC(C(=O)N3CCCC3)CC2)cc1` (configuration not stated) was 1.03%; that for `CCc1ccccc1CNC(=O)CNC(=O)C(C)(C)C` was 2.29%; that for `O=C(NCCNC(=O)C1CC1)c1sccc1Br` was 1.66%.
Regarding `CC(C)CN(CC(O)c1ccccc1)C(=O)Nc1nccs1` (configuration not stated), the cytotoxicity at 10 µM was -1.96%.
The same measure for `Cc1nc(CNCc2ccc(N3CCC(CO)CC3)nc2)cs1`: 1.58%.
The value for `Cc1ccoc1C(=O)NC(CC(C)C)C(=O)N1CCC(CO)CC1` (configuration not stated) was 0.794%; that for `CC(C)C(C(=O)NCC1CC1)n1cnc2cc(F)c(F)cc21` (configuration not stated) was 3.26%; that for `CNC(=O)NC(=O)CCN1CCCC1c1nc(C2CCCCC2)co1` (configuration not stated) was 5.44%.
The value for `O=C(c1csc(-c2cccs2)n1)N1CCN2CCCCC2C1` (configuration not stated) was -3.04%.
For the compound `Cc1cccc(COc2ccccc2C(=O)N2CCC(C(N)=O)CC2)c1`, the cytotoxicity at 10 µM is -7.08%.
Turning to `O=C(Cn1cc(C2CC2)nn1)NC(c1cc(F)ccc1F)C1CC1` (configuration not stated), the cytotoxicity at 10 µM was -12.6%.
The same measure for `CC(CC#N)N(C)Cc1ccc(F)cc1F` (configuration not stated): 6.03%; for `Cc1ccc2cc(C(=O)N3CCN(S(C)(=O)=O)CC3)[nH]c2c1`: -58.1%.
The same measure for `CCN1CCN(C(=O)c2c[nH]c(C(C)C)n2)c2ccccc21`: 11.2%; for `Cc1c(C(=O)N2CCC(C(O)c3ccc(Cl)cc3)CC2)cnn1C` (configuration not stated): -0.916%.
The same measure for `Cc1nc2n(n1)CCN(S(=O)(=O)c1ccc(Cl)cc1)C2`: 5.76%; for `CN(Cc1nc2ccccc2c(=O)[nH]1)C1CC(=O)N(C2CC2)C1=O` (configuration not stated): 4.09%.
As to `Cc1ccc(F)c(S(=O)(=O)NCc2cccc(N3CCOC3=O)c2)c1`, the cytotoxicity at 10 µM was determined as 9.62%.
As for `CN(Cc1ccco1)C(=O)CN1CCc2ccccc2C1`, the cytotoxicity at 10 µM is -2.19%.
The same measure for `CCOc1cccc(CSC(C)c2nc(C)no2)n1` (configuration not stated): -22.6%; for `COc1ccccc1CN(CC1CCCO1)C(=O)c1cc(C)n[nH]1` (configuration not stated): -2.28%; for `N#Cc1ccc(SCCC(=O)N(Cc2cccnc2)C2CC2)cc1`: 12.3%.
The same measure for `Cc1cc(C(C)(O)CNC(=O)C2(C)CCCC2)c(C)o1` (configuration not stated): -4.88%; for `CCNC(=O)NC(=O)CN1CCOC(c2ccc(Br)cc2)C1` (configuration not stated): 2.08%; for `CCc1nccn1CC(=O)Nc1cccc(C(=O)OC)c1`: -6.88%.
`COc1ncccc1C(=O)N1CCC(CNC(C)=O)CC1`: the cytotoxicity at 10 µM came to 3.17%.
The value for `CCc1nnc2n1CCN(Cc1csc(-c3ccsc3)n1)C2` was -17.5%; that for `Cc1c(NC(=O)NCC(C)N2CCOCC2)cccc1OC(F)F` (configuration not stated) was -2.88%; that for `Cn1ccnc1CCC1CCCCN1Cc1nccn1C` (configuration not stated) was 8.13%.
The value for `O=C(O)c1cccc(C2CCCN(S(=O)(=O)C3CC3)C2)c1` (configuration not stated) was 3.24%.
As to `CC1(C)Cc2nc(C(C)(C)C)ncc2C(NC(=O)C2(N)CC2)C1` (configuration not stated), the cytotoxicity at 10 µM was -2.49%.
The value for `COc1cccc(CCC2CCCN(C(C)=O)C2)c1` (configuration not stated) was -15.9%.
The value for `O=C(C1CCCO1)N1CCC(n2cc(-c3ccc(F)cc3)nn2)CC1` (configuration not stated) was -1.41%; that for `Cc1nc(NC(=O)N(C)Cc2ccoc2)nn1C` was -6.03%; that for `Cc1cnn(CCC(=O)N2CCC3(CCC(=O)N(CC4CC4)C3)CC2)c1` was -2.62%.
Regarding `CN(C)Cc1nnc(C2CCCN(c3nc(C(N)=O)cs3)C2)n1C` (configuration not stated), the cytotoxicity at 10 µM was determined as 1.05%.
The same measure for `CCNc1ccc(-c2ccnc3c2ccn3C)nn1`: -18.1%; for `CCn1c(N)nc2cc(C(=O)N(C)Cc3cc(C(C)(C)C)n[nH]3)cnc21`: 4.53%.
The value for `COc1ccccc1[C@@H]1CN(Cc2cc(C(C)(C)C)[nH]n2)C[C@H]1C(=O)O` was 18.4%.
The value for `CCc1ncc(CNC2CC(=O)N(CCc3cccc(Cl)c3)C2)cn1` (configuration not stated) was -3.62%; that for `CC(=O)c1cn(CC(=O)NC(C(=O)O)C(C)C)c2ccccc12` (configuration not stated) was 0.415%; that for `CCc1nc(C)c(C(=O)NCCn2nc3ccccn3c2=O)s1` was -9.42%.
On to `CN(C)CC1CN(Cc2nc(-c3ccccn3)no2)CCO1` (configuration not stated), for which the cytotoxicity at 10 µM is -5.8%.
The same measure for `CC(NC(=O)NCCCN1CCCCCC1=O)c1nncn1C` (configuration not stated): -0.734%; for `CC(C)CCN(CCC(C)C)Cc1nc2c(cnn2C)c(=O)[nH]1`: -5.57%.
The value for `O=C(COc1ccc2c(c1)CCC2)NS(=O)(=O)c1cccnc1` was -4.63%; that for `CC(C)c1noc(CN2CCN(CCO)CC2)n1` was -5.57%.
The same measure for `COC(=O)c1ccc(N2CCN(C(=O)c3cc(C)no3)C(C)C2)cc1` (configuration not stated): -0.192%; for `CNC(=O)CCS(=O)(=O)Cc1cc(Cl)c2c(c1)OCCCO2`: -6.31%.
Regarding `CCc1nc(CN(C(C)=O)C2CCN(Cc3ccccc3F)C2)no1` (configuration not stated), the cytotoxicity at 10 µM was -12.3%.
As for `COc1ccc(C2=CCN(C(=O)CN(C)S(C)(=O)=O)CC2)cc1`, the cytotoxicity at 10 µM was -3.99%.
The same measure for `c1ccc(OCCN2CCc3c(ncn3C3CC3)C2)cc1`: -10.3%; for `O=S(=O)(CCN1CCc2c(ncn2C2CC2)C1)c1ccccc1`: -14.5%.
On to `COc1ncccc1CNC(=O)NC(C)Cn1cccn1` (configuration not stated), for which the cytotoxicity at 10 µM was -12.5%.
The value for `COc1ccc(C(=O)N2CCCS2(=O)=O)cc1` was -1.88%.
The value for `CCc1nccn1C1CCCN(C(=O)c2c(C)nsc2NC)C1` (configuration not stated) was -5.86%.
Consider `Cn1ccnc1CN1CCCN(C(=O)COC2CCCC2)CC1`, for which the cytotoxicity at 10 µM was -18.1%.
The value for `CC(=O)N1CCCN(C(=O)NCCc2ccc(Cl)s2)CC1` was -2.24%; that for `CCCOc1cc(CNC(=O)Nc2cccnc2N2CCCC2)ccn1` was -2.06%.
The value for `c1coc(-c2noc(CN3CC(n4cccn4)C3)n2)c1` was 2.96%; that for `CN(C)C(=O)COCc1cncc2c1CCN(Cc1ccccn1)C2` was -2.51%; that for `NCC1CCC(c2c(C(=O)NCCO)sc3ccccc23)CC1` (configuration not stated) was -11%.
In the case of `Cc1ccc(N2CCc3c(CN(C)Cc4ccco4)cncc3C2)nn1`, the cytotoxicity at 10 µM is -6.57%.
For the compound `Cn1cc(C(=O)NCc2cn3c(n2)CN(CC2CCOC2)CC3)cn1` (configuration not stated), the cytotoxicity at 10 µM came to 5.22%.
The same measure for `CC(C)c1nn(C)c(N(C)C)c1CNCc1cscn1`: -5.54%; for `Cc1nc(CN2CCC3(CCN(Cc4nccn4C)CC3)C2=O)cs1`: -1.43%; for `CN(C)C(=O)[C@@H]1CCO[C@@H]2CCN(Cc3ccccc3)C[C@@H]21`: -12.1%.
The value for `Cc1cccc(CN2C(=O)CCC23CCN(c2ccccn2)CC3)n1` was 3.2%; that for `O=C1CC2(CCN(Cc3ccncc3)C2)CN1c1cccc(F)c1` (configuration not stated) was -152%.
The value for `O=C1N(c2cncnc2)CCC12CCCN(Cc1ccccn1)C2` (configuration not stated) was -9.35%; that for `CCOCC1CN(C(=O)c2cnoc2C)Cc2cnn(C)c21` (configuration not stated) was 0.384%; that for `COCCn1cc2c(n1)C(CNCc1ccco1)OCC2` (configuration not stated) was -11.9%.
With `Cc1ccc(CNC(C)c2ccc(N3CCN(C)CC3)c(F)c2)o1` (configuration not stated), the cytotoxicity at 10 µM is -2.76%.
The value for `CN(C)C[C@@H]1CCC[C@@H]2CN(c3cccnc3)C[C@@H]21` was -11.9%; that for `COCC1CC2(CCN(Cc3cccc(C#N)c3)CC2)CN1C(C)C` (configuration not stated) was 0.866%; that for `CC(C)N1C(=O)C2(CCN(C)CC2)c2cc(F)ccc21` was -110%.
Take `CN1CC(=O)N(c2ccccc2)CC12CCN(CC1CCOCC1)C2` (configuration not stated): the cytotoxicity at 10 µM was 4.22%.
